Laboratory results taken from ChEMBL document CHEMBL1147131, “Investigation of the lactam side chain length necessary for optimal indenoisoquinoline topoisomerase I inhibition and cytotoxicity in human cancer cell cultures” (J Med Chem, 2007).
Calls of active or inactive are those of the source. The calls are words filed in the database; no cut-off is given here.

Experiments:
[1] = Cytotoxicity against human HOP62 cells; type: cell-based; settings: HOP-62 cells
[2] = Cytotoxicity against human HCT116 cells; type: cell-based; settings: HCT-116 cells
[3] = Cytotoxicity against human […] cells; type: cell-based
SF-268 = assay: Cytotoxicity against human SF268 cells; type: functional
[4] = Cytotoxicity against human DU145 cells; type: cell-based; settings: DU-145 cells
[5] = Cytotoxicity against human UACC62 cells; type: cell-based; settings: UACC-62 cells
[6] = Cytotoxicity against human OVCAR-3 cells; type: cell-based
[7] = Cytotoxicity against human SN12C cells; type: cell-based
[8] = molecular target: T1, DNA topoisomerase 1 (Homo sapiens) (UniProt P11387); assay: Inhibition of human recombinant topoisomerase 1-mediated DNA cleavage after 30 mins
T1 sequence (whole entry): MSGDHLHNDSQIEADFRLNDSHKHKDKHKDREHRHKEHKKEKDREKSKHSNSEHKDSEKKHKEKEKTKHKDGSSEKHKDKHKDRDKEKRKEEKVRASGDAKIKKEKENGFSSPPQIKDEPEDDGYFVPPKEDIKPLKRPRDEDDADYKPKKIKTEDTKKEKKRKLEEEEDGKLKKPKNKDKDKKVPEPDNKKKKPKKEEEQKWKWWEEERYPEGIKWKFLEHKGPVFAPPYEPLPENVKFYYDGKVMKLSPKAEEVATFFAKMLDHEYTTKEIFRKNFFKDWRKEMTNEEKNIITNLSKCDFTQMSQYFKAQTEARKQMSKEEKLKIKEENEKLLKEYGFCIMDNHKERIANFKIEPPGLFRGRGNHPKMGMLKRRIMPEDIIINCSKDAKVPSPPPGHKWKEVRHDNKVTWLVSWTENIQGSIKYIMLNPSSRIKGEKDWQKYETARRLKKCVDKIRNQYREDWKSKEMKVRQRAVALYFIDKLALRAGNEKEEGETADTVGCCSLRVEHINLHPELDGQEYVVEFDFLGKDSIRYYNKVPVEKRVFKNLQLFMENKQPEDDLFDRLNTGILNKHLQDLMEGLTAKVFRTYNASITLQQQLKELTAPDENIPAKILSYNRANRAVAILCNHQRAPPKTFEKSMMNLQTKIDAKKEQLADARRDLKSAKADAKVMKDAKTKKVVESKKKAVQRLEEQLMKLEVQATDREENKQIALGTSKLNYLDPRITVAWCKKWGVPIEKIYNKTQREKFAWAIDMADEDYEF
Procedure, shortened: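 Human recombinant Top1 purified from baculovirus. Substrate: 161 bp PvuII/HindIII fragment of pBluescript SK(−), 3′-end labeled at the HindIII site by Klenow fill-in with [α-32P]-dGTP. About 50,000 dpm per reaction, incubated with Top1 plus drug for 30 min at 22 °C. Stopped with SDS (0.5% final). Run on denaturing 16% polyacrylamide/7 M urea gels and phosphorimaged. Cleavage scored semi-quantitatively (+ scale) against the parent indenoisoquinoline.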

SMILES | GI50 [1] | GI50 [2] | GI50 [3] | GI50 (SF-268) | GI50 [4] | GI50 [5] | GI50 [6] | GI50 [7] | Activity [8]
CC(C)(C)OC(=O)NCCCCCCCCCCCCn1c2c(c3ccccc3c1=O)C(=O)c1ccccc1-2 | 32.4 µM | > 100 µM | > 100 µM | 20.4 µM | 91.2 µM | 27.5 µM | > 100 µM | > 100 µM | –
NCCCCCCCCCCCn1c2c(c3ccccc3c1=O)C(=O)c1ccccc1-2 | 2.19 µM | 1.91 µM | 11 µM | 2.04 µM | 4.57 µM | 1.7 µM | 2.09 µM | 2 µM | –
NCCCCCCCCCn1c2c(c3ccccc3c1=O)C(=O)c1ccccc1-2 | 6.76 µM | 6.46 µM | 9.55 µM | 9.77 µM | 6.03 µM | 9.33 µM | 9.55 µM | 8.51 µM | inactive
CC[C@@]1(O)C(=O)OCc2c1cc1n(c2=O)Cc2cc3ccccc3nc2-1 [CAMPTOTHECIN] | – | – | 0.04 µM | 0.01 µM | – | – | – | – | –
NCCCCCCCCn1c2c(c3ccccc3c1=O)C(=O)c1ccccc1-2 | 2.14 µM | 1.66 µM | 5.62 µM | 2.82 µM | 3.39 µM | 3.8 µM | 3.47 µM | 3.47 µM | –
O=C1c2ccccc2-c2c1c1ccccc1c(=O)n2Cc1ccccn1 | 11.2 µM | – | 3.09 µM | 12.3 µM | 13.5 µM | 10.7 µM | 13.8 µM | 28.2 µM | inactive
COc1cc2c3c(n(CCCNCCCNCCCN)c(=O)c2cc1OC)-c1cc2c(cc1C3=O)OCO2 | – | 43 µM | 68 µM | – | > 100 µM | 44 µM | 0.88 µM | 33 µM | –
COc1cc2c3c(n(C)c(=O)c2cc1OC)-c1cc2c(cc1C3=O)OCO2 | – | – | 96 µM | – | – | – | – | – | –
Nn1c2c(c3ccccc3c1=O)C(=O)c1ccccc1-2 | 24.5 µM | > 50.1 µM | > 50.1 µM | 28.2 µM | > 50.1 µM | > 50.1 µM | > 50.1 µM | > 50.1 µM | inactive
CC(C)(C)OC(=O)NCCCCCCCCCCn1c2c(c3ccccc3c1=O)C(=O)c1ccccc1-2 | 28.8 µM | 60.3 µM | > 100 µM | 42.7 µM | 97.7 µM | 43.6 µM | > 100 µM | > 100 µM | inactive
NCCCCCn1c2c(c3ccccc3c1=O)C(=O)c1ccccc1-2 | 0.288 µM | 0.2 µM | 1.35 µM | 0.871 µM | 0.347 µM | 1.35 µM | 0.708 µM | 0.398 µM | inactive
COc1cc2c3c(n(CCCNCCNCCN)c(=O)c2cc1OC)-c1cc2c(cc1C3=O)OCO2 | 2.8 µM | 0.9 µM | 2.7 µM | – | 1.2 µM | 2.6 µM | 1.7 µM | 2.5 µM | –
COc1cc2c3c(n(CCCNCCCNCCN)c(=O)c2cc1OC)-c1cc2c(cc1C3=O)OCO2 | – | 23 µM | 38 µM | – | 52 µM | 37 µM | 20 µM | 20 µM | –
CC(C)(C)OC(=O)NCCCCCCCn1c2c(c3ccccc3c1=O)C(=O)c1ccccc1-2 | – | 17.4 µM | 81.3 µM | 20.9 µM | 31.6 µM | 20 µM | 33.9 µM | 74.1 µM | inactive
COc1cc2c3c(n(CCCNCCNCCCN)c(=O)c2cc1OC)-c1cc2c(cc1C3=O)OCO2 | 2.9 µM | 1.3 µM | 3.4 µM | – | 4.6 µM | 1.9 µM | 8.1 µM | 1.7 µM | –
O=C1c2ccccc2-c2c1c1ccccc1c(=O)n2Cc1cccnc1 | 7.59 µM | – | 42.7 µM | 6.76 µM | 13.8 µM | 8.71 µM | 13.8 µM | 13.8 µM | –
O=C1c2ccccc2-c2c1c1ccccc1c(=O)n2CCc1ccccn1 | 21.4 µM | – | 5.13 µM | 17.4 µM | 74.1 µM | 27.5 µM | > 100 µM | 77.6 µM | inactive
NCCCCn1c2c(c3ccccc3c1=O)C(=O)c1ccccc1-2 | 0.08 µM | 0.1 µM | 0.84 µM | 0.1 µM | 0.01 µM | 0.05 µM | 0.52 µM | 0.04 µM | –
NCCn1c2c(c3ccccc3c1=O)C(=O)c1ccccc1-2 | 0.62 µM | 0.27 µM | 0.92 µM | 0.21 µM | 0.76 µM | 0.92 µM | 0.71 µM | 0.49 µM | –
NCCCCCCn1c2c(c3ccccc3c1=O)C(=O)c1ccccc1-2 | 1.29 µM | 0.912 µM | 2.04 µM | 1.23 µM | 0.603 µM | 1.62 µM | 2 µM | 1.32 µM | –
NCCCCCCCCCCn1c2c(c3ccccc3c1=O)C(=O)c1ccccc1-2 | 4.79 µM | 2.75 µM | 11.7 µM | 1.82 µM | 3.47 µM | 13.8 µM | 10.7 µM | 3.31 µM | inactive
NCCCCCCCn1c2c(c3ccccc3c1=O)C(=O)c1ccccc1-2 | 1.2 µM | 1.26 µM | 2.24 µM | 1.78 µM | 0.832 µM | 2 µM | 1.7 µM | 1.66 µM | inactive
O=C1c2ccccc2-c2c1c1ccccc1c(=O)n2CCc1cccnc1 | 28.8 µM | – | 4.57 µM | 27.5 µM | 81.3 µM | 89.1 µM | > 100 µM | > 100 µM | inactive
CC(C)(C)OC(=O)NCCCCCCCCCn1c2c(c3ccccc3c1=O)C(=O)c1ccccc1-2 | 24.5 µM | – | > 100 µM | 17.8 µM | > 100 µM | 17.4 µM | 28.8 µM | 77.6 µM | –
NCCCCCCCCCCCCn1c2c(c3ccccc3c1=O)C(=O)c1ccccc1-2 | 17 µM | – | 19.5 µM | 18.2 µM | 19.1 µM | 14.8 µM | 17.8 µM | 13.5 µM | –
CC(C)(C)OC(=O)NCCCCCCCCn1c2c(c3ccccc3c1=O)C(=O)c1ccccc1-2 | 10.7 µM | 25.7 µM | > 50.1 µM | 8.71 µM | > 50.1 µM | 15.5 µM | – | > 50.1 µM | inactive
CC(C)(C)OC(=O)NCCCCCCCCCCCn1c2c(c3ccccc3c1=O)C(=O)c1ccccc1-2 | 20.9 µM | 35.5 µM | > 100 µM | 29.5 µM | 91.2 µM | 24 µM | 70.8 µM | > 100 µM | –
NCCCn1c2c(c3ccccc3c1=O)C(=O)c1ccccc1-2 | 0.2 µM | 0.18 µM | 0.78 µM | 0.25 µM | 0.22 µM | 0.26 µM | 1.38 µM | 0.16 µM | –
